According to ChEMBL document CHEMBL1145132, “N-hydroxy-3-phenyl-2-propenamides as novel inhibitors of human histone deacetylase with in vivo antitumor activity: discovery of (2E)-N-hydroxy-3-[4-[[(2-hydroxyethyl)[2-(1H-indol-3-yl)ethyl]amino]methyl]phenyl]-2-propenamide (NVP-LAQ824)” (J Med Chem, 2003):
Several values for one entry are separate records, joined by “and”; a condition that tells them apart may be missing. Equal values may be shown once.

Key:
[1] = test system: NCI-H1299; test: Inhibitory activity against H1299 human lung carcinoma cell growth; type: functional, cell-based
[2] = test system: Mus musculus; test: Ratio of the change in tumor volume of treated animals to the change in tumor volume of control animals at a dose of 30 mg/kg; type: functional
Outline: (§1)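 HCT116 sc xenografts (≈10⁶ cells) in female athymic nude mice, eight per group, treated from ≈100 mm³ tumors with iv lactate salt in 10% DMSO/D5W qd 5×/week for 10 or 15 doses. Tumors measured weekly; % T/C = change in treated tumor volume over change in vehicle-control tumor volume; one-tailed Student's t-test.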

[3] = test system: HCT-116; test: Inhibitory activity against HCT116 human colon cell growth; type: functional, cell-based
[4] = test system: Mus musculus; test: Compound was tested in vivo for maximum tolerated dose (MTD) that resulted in no deaths when administered intravenously for five days; type: functional
Outline: (§2)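 Athymic mice, four per group, dosed iv once daily for five consecutive days, up to a maximum of 200 mg/kg/day. Compound given as the lactate salt in 10% DMSO in 5% dextrose/water (final DMSO 10%). MTD taken as the highest dose that caused no deaths.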

[5] = molecular target: Histone deacetylase; test: Inhibitory activity against histone deacetylase (HDAC) enzyme obtained from H1299 human lung carcinoma cell lysates
[6] = test system: Mus musculus; test: Compound was tested in vivo for efficacy in athymic mice bearing HCT116 subcutaneous tumor xenografts at a dose of 30 mg/kg and change in the body weight of the mouse was evaluated; type: functional
Outline: (§3)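 Female outbred athymic nu/nu mice, ≈10⁶ HCT116 cells injected sc in right axillary region under anesthesia; treatment began when tumors ≈100 mm³ (day 13 post-implant), groups of eight balanced on tumor volume. Compound given iv as lactate salt in 10% DMSO/D5W, qd 5×/week for 15 doses. Individual body weights recorded once weekly; % change from start reported.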

[7] = test system: Mus musculus; test: Ratio of number of deaths of mice to the number of mice tested was determined at a dose of 50 mg/kg; dead/total = 0 / 8; type: functional
Outline: (§4)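 Female outbred athymic nu/nu mice, eight per group, carrying subcutaneous right-axillary HCT116 (≈10⁶ cells) or A549 (≈10⁷ cells) xenografts, started treatment at ≈100 mm³ tumour volume. Drug given as lactate salt in 10% DMSO/D5W, iv qd 5×/week for 15 doses. Body weights and tumours recorded weekly; deaths counted per group as dead/total.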

[8] = test system: Mus musculus; test: Ratio of number of deaths of mice to the number of mice tested was determined at a dose of 10 mg/kg; dead/total = 0 / 8; type: functional; outline: as §4
[9] = test system: Mus musculus; test: Compound was tested in vivo for efficacy in athymic mice bearing HCT116 subcutaneous tumor xenografts at a dose of 100 mg/kg and change in the body weight of the mouse was evaluated; type: functional; conditions: route intravenous, 100 mg/kg; outline: as §3
[10] = test system: Mus musculus; test: Ratio of the change in tumor volume of treated animals to the change in tumor volume of control animals at a dose of 100 mg/kg; type: functional; conditions: 100 mg/kg; outline: as §1
[11] = test system: Mus musculus; test: Ratio of the change in tumor volume of treated animals to the change in tumor volume of control animals at a dose of 10 mg/kg; type: functional; outline: as §1
[12] = test system: Mus musculus; test: Ratio of the change in tumor volume of treated animals to the change in tumor volume of control animals at a dose of 50 mg/kg; type: functional; outline: as §1
[13] = test system: Mus musculus; test: Compound was tested in vivo for efficacy in athymic mice bearing HCT116 subcutaneous tumor xenografts at a dose of 25 mg/kg and change in the body weight of the mouse was evaluated; type: functional
[14] = test system: Mus musculus; test: Compound was tested in vivo for efficacy in athymic mice bearing HCT116 subcutaneous tumor xenografts at a dose of 50 mg/kg and change in the body weight of the mouse was evaluated; type: functional; conditions: route intravenous; outline: as §3
[15] = test system: Mus musculus; test: Ratio of the change in tumor volume of treated animals to the change in tumor volume of control animals at a dose of 25 mg/kg; type: functional; outline: as §1
[16] = test system: Mus musculus; test: Compound was tested in vivo for efficacy in athymic mice bearing HCT116 subcutaneous tumor xenografts at a dose of 10 mg/kg and change in the body weight of the mouse was evaluated; type: functional; conditions: route intravenous; outline: as §3
[17] = test system: Mus musculus; test: Ratio of number of deaths of mice to the number of mice tested was determined at a dose of 100 mg/kg; dead/total = 0 / 8; type: functional; outline: as §4
[18] = test system: Mus musculus; test: Compound was tested for efficacy in athymic mice bearing HCT116 subcutaneous tumor xenografts at a dose of 50 mg/kg and change in the body weight of the mouse was evaluated; type: functional; outline: as §3
[19] = test system: Mus musculus; test: Compound was tested for maximum tolerated dose (MTD) that resulted in no deaths when administered intravenously for five days; type: functional; outline: as §2
[20] = test system: Mus musculus; test: Ratio of the change in tumor volume of treated animals to the change in tumor volume of control animals at a dose of 20 mg/kg; type: functional; outline: as §1
[21] = test system: Mus musculus; test: Compound was tested in vivo for efficacy in athymic mice bearing HCT116 subcutaneous tumor xenografts at a dose of 20 mg/kg and change in the body weight of the mouse was evaluated; type: functional; outline: as §3

O=C(/C=C/c1ccc(CNCCc2cnc3ccccc3c2)cc1)NO
IC50 [1]: 500 nM
T/C [2]: 77%
IC50 [3]: 40 nM
MTD [4]: 30 mg/kg
IC50 [5]: 67 nM
Body weight change [6]: -5.4%

O=C(/C=C/c1ccc(CNCCCc2c[nH]c3ccccc23)cc1)NO
IC50 [1]: 1000 nM
IC50 [3]: 100 nM
IC50 [5]: 53 nM

O=C(/C=C/c1ccc(CNCCc2c[nH]c3ccc(F)cc23)cc1)NO
Ratio [7]: 0
Ratio [8]: 0
Body weight change [9]: 6.7% and 7.5%
T/C [10]: 16% and 8%
IC50 [1]: 310 nM
T/C [11]: 40%
T/C [12]: 13%
Body weight change [13]: -6.6%
Body weight change [14]: -1.7%
T/C [15]: 19%
IC50 [3]: 30 nM
MTD [4]: 100 mg/kg
Body weight change [16]: -6.4%
IC50 [5]: 14 nM
Ratio [17]: 0

O=C(/C=C/c1ccc(CNCCc2coc3ccccc23)cc1)NO
IC50 [1]: 180 nM
T/C [12]: 49%
Body weight change [14]: 0.5%
IC50 [3]: 30 nM
MTD [4]: 50 mg/kg
IC50 [5]: 16 nM

CC(Cc1c[nH]c2ccccc12)NCc1ccc(/C=C/C(=O)NO)cc1 (stereo not given)
IC50 [1]: 410 nM
IC50 [3]: 20 nM
IC50 [5]: 24 nM

COc1ccccc1NCCNCc1ccc(/C=C/C(=O)NO)cc1
IC50 [1]: 2160 nM
IC50 [3]: 170 nM
IC50 [5]: 111 nM

O=C(/C=C/c1ccc(CNCc2c[nH]c3ccccc23)cc1)NO
IC50 [1]: 2200 nM
IC50 [3]: 160 nM
IC50 [5]: 59 nM

CC(NCCc1c[nH]c2ccccc12)c1ccc(/C=C/C(=O)NO)cc1 (stereo not given)
IC50 [1]: 480 nM
IC50 [3]: 15 nM
IC50 [5]: 23 nM

O=C(/C=C/c1ccc(CN2CCC(c3c[nH]c4ccccc34)CC2)cc1)NO
IC50 [1]: 900 nM
IC50 [3]: 110 nM
IC50 [5]: 53 nM

O=C(/C=C/c1ccc(CNCCOc2ccccc2)cc1)NO
IC50 [1]: 1530 nM
IC50 [3]: 160 nM
IC50 [5]: 69 nM

O=C(/C=C/c1ccc(CNCCCn2c3ccccc3c3ccccc32)cc1)NO
IC50 [1]: 1100 nM
IC50 [3]: 160 nM
IC50 [5]: 79 nM

O=C(/C=C/c1ccc(CNCCc2c[nH]c3ccc(OCc4ccccc4)cc23)cc1)NO
IC50 [1]: 65 nM
Body weight change [18]: -3%
T/C [12]: 45%
IC50 [3]: 40 nM
MTD [19]: 50 mg/kg

O=C(/C=C/c1ccc(CNCCc2cn(CC3CC3)c3ccccc23)cc1)NO
IC50 [1]: 250 nM
T/C [20]: 81%
IC50 [3]: 30 nM
Body weight change [21]: -0.9%
MTD [4]: 20 mg/kg
IC50 [5]: 84 nM

COc1ccc2[nH]cc(CCNCc3ccc(/C=C/C(=O)NO)cc3)c2c1
Ratio [7]: 0
Ratio [8]: 0
Body weight change [9]: 7.4% and 12%
T/C [10]: 9% and 22%
IC50 [1]: 580 nM
T/C [11]: 64%
T/C [12]: 24%
Body weight change [13]: -5.5%
Body weight change [14]: -8.1%
T/C [15]: 38%
IC50 [3]: 30 nM
MTD [4]: 100 mg/kg
Body weight change [16]: -4.6%
IC50 [5]: 14 nM
Ratio [17]: 0

O=C(/C=C/c1ccc(CNCCc2cc3ccccc3[nH]2)cc1)NO
IC50 [1]: 540 nM
IC50 [3]: 40 nM
IC50 [5]: 46 nM

Cc1nc2ccccc2n1CCNCc1ccc(/C=C/C(=O)NO)cc1
IC50 [1]: 2750 nM
IC50 [3]: 200 nM
IC50 [5]: 38 nM

CC(C)N(CCc1c[nH]c2ccccc12)Cc1ccc(/C=C/C(=O)NO)cc1
IC50 [1]: 30 nM
Body weight change [13]: -4.1%
T/C [15]: 29%
MTD [4]: 25 mg/kg

O=C(/C=C/c1ccc(NCCCc2c[nH]c3ccccc23)cc1)NO
IC50 [1]: 820 nM
IC50 [3]: 480 nM
IC50 [5]: 262 nM
